From PubChem
Compounds with a hit are over-represented: about 2.7% of the library has one in this group of screens.
DENV2 CPE: protects cells from dengue virus 2 cytopathic effect; DENV2-infected cells, cytopathic effect rescue, plate reader; CPE inhibition, % at 9.99 µM; actives 1.7% (n = 350,000); AID 651640; in the data active = CPE inhibition above about 20%, passing the limit was not always enough; inconclusive = no clear call, values can overlap the other calls; tested in BHK-21 cells;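 also: 0% = median of neutral control wells and 100% = median of positive control wells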
AF4-AF9 inh: inhibitors of human MLL-AF4/AF9 interaction; actives 0.47% (n = 350,000); AlphaScreen, biotin-AF4 peptide binding to FLAG-AF9; inhibition, % at 10 µM; AID 651704;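 active = every replicate reaching a set inhibition limit, whatever the replicate mean, cut at about 25% in these data; inconclusive = mean inhibition reaches that limit but some replicates miss it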;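 also: 0% = plate neutral control median and 100% = total signal loss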
S100A4 MyoIIA: inhibitors of human S100A4 binding to myosin IIA peptide | inhibition, % at 10.7 µM | actives 0.14% (n = 360,000) | AID 652163 | P26447 | S100A4/TAMRA-MyoIIA peptide fluorescence polarization;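 active = mean inhibition of at least 70% across replicates, with every replicate also reaching that level; inconclusive = mean inhibition reaches 70% but some replicates fall short; inactive = mean inhibition below 70%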
Target sequence (P26447 whole entry, looked up): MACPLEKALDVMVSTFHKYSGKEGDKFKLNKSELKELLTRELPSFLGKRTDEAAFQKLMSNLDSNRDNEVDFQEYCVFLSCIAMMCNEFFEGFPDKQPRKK
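Material: human S100A4 monomer with TAMRA-labelled myosin IIA peptide; buffer or medium: HEPES pH 7.2 with CaCl2, KCl, NaCl, DTT, Triton; compound dosing: one concentration per compound; schedule: 5 min incubation before reading; benchmarks: neutral control DMSO, positive control TFP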
SIRT5 inh: blocks human SIRT5 desuccinylation of peptide; Q9NXA8; Purified SirT5, succinyl-peptide AMC, trypsin-coupled fluorescence; inhibition, % at 15 µM; actives 1.1% (n = 330,000); in the data active = inhibition above about 15%; inconclusive = no clear call, values can overlap the other calls
Target sequence (Q9NXA8 whole entry, looked up): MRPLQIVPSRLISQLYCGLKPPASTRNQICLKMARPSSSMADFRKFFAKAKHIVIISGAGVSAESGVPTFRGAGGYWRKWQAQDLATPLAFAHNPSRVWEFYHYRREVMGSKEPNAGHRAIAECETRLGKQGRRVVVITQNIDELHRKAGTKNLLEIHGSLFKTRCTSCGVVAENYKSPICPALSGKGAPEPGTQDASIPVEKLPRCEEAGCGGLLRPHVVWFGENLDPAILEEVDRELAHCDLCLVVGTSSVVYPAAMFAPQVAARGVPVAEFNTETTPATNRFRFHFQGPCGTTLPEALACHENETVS
CaV13 ICDI inh: Disruptors of the CACNA1D IQ motif to Ca2+-dependent inactivation inhibitor domain association, primary screening, Förster resonance energy transfer in intact living … | actives 0.098% (n = 340,000) | AID 743397 | inhibition, % at 12.3 µM | HEK cells, CFP/YFP FRET ICDI-IQ, plate reader, 10 min; percent FRET-ratio fall versus neutral wells;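 active = mean replicate inhibition of at least 30% and at least 1% of replicates passing that level; inconclusive = only one of the two criteria is met; inactive = neither criterion is met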;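 also: 0% = median of the neutral control wells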
The depositor's hits bear a star; ? = inconclusive; / = no result shown.

SMILES	DENV2 CPE	AF4-AF9 inh	S100A4 MyoIIA	SIRT5 inh	CaV13 ICDI inh
CCOc1ccc(N(CC(=O)Nc2ccc(C)c(F)c2)C2=NC3CS(=O)(=O)CC3S2)cc1 (configuration not stated)	-8	3	-1	15*	-5
Cc1noc(C)c1S(=O)(=O)Nc1ccc2c(c1)C(=O)N([C@@H](C)CO)C[C@@H](C)[C@@H](CN(C)C(=O)Nc1ccccc1)OCCCC[C@@H](C)O2	95*	-3	-19	-1	/
O=C(C[C@H]1CC[C@H](NC(=O)NC2CCCCC2)[C@H](CO)O1)NCc1ccccc1	-4	-3	-2	-1	/
Cc1ccc(S(=O)(=O)N(C)C)cc1NC(=O)c1cc(S(=O)(=O)N2CCCCC2)ccc1N1CCOCC1	23*	1	-4	-4	-4
COc1ccc(-c2nn(CCC(=O)O)cc2/C=C2\SC(N)=NC2=O)cc1OC	-9	3	-2	28*	-14
Cc1ccc(S(=O)(=O)N(C)CCCC(=O)NC(C)(C)CO)cc1	1	-1	7	27*	-3
C#CCOCCOCCOCCNc1nc(N2CCN(C(=O)[C@H](CCCCN)n3cc([C@@H](N)[C@H](C)CC)nn3)CC2)nc(N2CCN(C(=O)[C@H](CCCCN)n3cc([C@@H](N)CC(N)=O)nn3)CC2)n1	6	60*	50	/	-5
Cc1noc(C)c1NC(=O)N(C)C[C@H]1OCCCC[C@@H](C)Oc2ccc(NS(=O)(=O)c3ccccc3)cc2C(=O)N([C@H](C)CO)C[C@H]1C	70*	-4	-12	-2	/
CO[C@@H]1CN(C)C(=O)c2ccc(NC(=O)C3CCCCC3)cc2OC[C@H](C)NC[C@H]1C	3	-3	-17	-3	/
COc1ccc2c(c1)[C@H]1[C@H](CO2)[C@H](c2ccccc2)[C@]2(C)C(=O)Nc3ccc(C)cc3C(=O)N12	-7	1	-2	/	-10
C/C=C/c1cnc2c(c1)C(=O)N([C@H](C)CO)C[C@H](C)[C@H](CN(C)S(=O)(=O)c1ccccc1)O2	79*	-7	-4	0	/
CCOC(=O)C1=CCN(S(=O)(=O)c2cccc(Cl)c2)C1c1cccc(Br)c1 (configuration not stated)	14	-2	-1	-3	-2
COc1ccccc1-c1ccc2c(c1)O[C@@H](CN(C)CC1CCOCC1)[C@H](C)CN([C@H](C)CO)S2(=O)=O	-1	-3	-38	16*	/
CCCC#Cc1ccc([C@@H]2[C@H](CO)N3C(=O)CN(C(=O)Nc4ccc(F)cc4)C[C@@H]23)cc1	-3	1	-54	-2	/
O=C(C1CCCN(S(=O)(=O)c2cccnc2)C1)N1CCN(c2ccccn2)CC1 (configuration not stated)	87*	-1	0	/	-5
COc1ccc(C#Cc2ccc3c(c2)O[C@H](CN(C)C(C)=O)[C@@H](C)CN([C@@H](C)CO)S3(=O)=O)cc1	?	9	1	1	/
O=C(NC1CCCc2c1cnn2-c1ccccc1F)c1ccncc1 (configuration not stated)	25*	-9	-1	-4	-9
COc1ccc(S(=O)(=O)N(C)C[C@H]2Oc3c(NC(=O)c4ccncc4)cccc3C(=O)N([C@@H](C)CO)C[C@@H]2C)cc1	0	-2	-2	1	/
COc1ccc(S(=O)(=O)Nc2ccc3c(c2)C(=O)N([C@H](C)CO)C[C@@H](C)[C@@H](CN(C)C(=O)Nc2ccc(C(F)(F)F)cc2)OCCCC[C@@H](C)O3)cc1	53*	-5	-6	1	/
C[C@H]1CN([C@@H](C)CO)C(=O)c2cc(C#CC(C)(C)O)cnc2O[C@H]1CN(C)C(=O)C1CCC1	4	-5	-1	-2	/
O=C(CN1CCN(c2cccc(C(F)(F)F)c2)CC1)N(C1CCCC1)C1CCS(=O)(=O)C1 (configuration not stated)	51*	2	1	0	-2
C[C@@H]1CN([C@@H](C)CO)C(=O)c2c(c3ccccc3n2C)-c2ccccc2CO[C@@H]1CN(C)C(=O)[C@H](C)c1ccccc1	-19	3	-31	20*	/
O=S(=O)(c1cccc(F)c1)N1CCN(C(=S)NCC2CCCO2)CC1 (configuration not stated)	-7	-1	-2	0	-5
O=C(NCc1cccs1)C1(S(=O)(=O)c2ccccc2)CC=CC1	-19	-1	-3	/	-8
C[C@H]1CN([C@@H](C)CO)C(=O)Cc2cc(NC(=O)CCC(F)(F)F)ccc2O[C@H]1CN(C)Cc1ccc(-c2ccccc2)cc1	57*	4	-5	/	-4
SMILES	DENV2 CPE	AF4-AF9 inh	S100A4 MyoIIA	SIRT5 inh	CaV13 ICDI inh
CCC(=O)N1CC2(C1)[C@H](c1ccc(-c3cccc(C)c3)cc1)[C@@H](CO)N2S(C)(=O)=O	7	-1	-1	-1	/
CCCC(=O)Nc1ccc2c(c1)C(=O)N(C)C[C@@H](OC)[C@@H](C)CN(C(C)=O)[C@@H](C)CO2	10	1	3	2	/
COc1ccc(-c2nc(CN3CCN(c4cc(C)nc(C)c4)CC3)c(C)o2)c2ccccc12	-3	26*	4	-15	-6
COc1ccc(CN(C)C[C@@H]2OCCCC[C@H](C)Oc3ccc(NC(=O)Nc4ccc(F)cc4)cc3C(=O)N([C@H](C)CO)C[C@@H]2C)cc1	14	10	5	1	/
Cc1ccc(S(=O)(=O)Nc2cccc3c2O[C@@H](CN(C)C(=O)NC(C)C)[C@@H](C)CN([C@H](C)CO)C3=O)cc1	43*	-1	1	-2	/
COc1ccc(-c2ccc([C@H]3[C@H](CO)N4CCCCN(C(=O)c5ccc6c(c5)OCO6)C[C@@H]34)cc2)cc1	-3	1	-5	-1	/
COc1cccc(-c2cnc3c(c2)C(=O)N([C@H](C)CO)C[C@H](C)[C@@H](CN(C)C(=O)CN(C)C)O3)c1	2	-11	-5	-2	/
C[C@@H]1CN([C@@H](C)CO)C(=O)c2cc(NC(=O)Cn3cnnn3)ccc2O[C@H]1CN(C)C(=O)Nc1ccc(C(F)(F)F)cc1	?	-2	-7	0	/
C#CCOCCOCCOCCNc1nc(N2CCN(C(=O)[C@H](CC(N)=O)n3cc(C(N)[C@H](C)CC)nn3)CC2)nc(N2CCN(C(=O)[C@H](CC(N)=O)n3cc(C(N)[C@@H](C)CC)nn3)CC2)n1 (some centres not stated)	21*	3	-6	/	-10
CCCNC(=O)N1[C@H](C#N)[C@@H](c2ccccc2-c2ccc(C)cc2)[C@@H]1CO	2	-1	13	3	/
O=C(c1ccccn1)N1CC2(C1)[C@@H](c1ccccc1)[C@@H](CO)N2C(=O)C1CC1	-6	2	3	2	/
O=C(O)CSCC(=O)Nc1ccc(Br)c(C(F)(F)F)c1	0	-2	1	82*	-2
CO[C@H]1CN(C)C(=O)c2cc(NC(C)=O)ccc2OC[C@H](C)N(C(=O)c2ccncc2)C[C@H]1C	10	5	1	3	/
COc1ccccc1N1CCN(CC(=O)Nc2c(C)n(C)n(-c3ccccc3)c2=O)CC1	0	0	3	29*	-2
